Assay results: ChEMBL document CHEMBL4699493, “Development of Bis-cyclic Imidazolidine-4-one Derivatives as Potent Antibacterial Agents” (J Med Chem, 2020)
Values after ≈ are worked out from the molar mass of the structure shown. Active and inactive are the calls of the source. The rule behind the calls is not given here.

What was measured:
Staphylococcus aureus [1] = assay: Antibacterial activity against methicillin-resistant Staphylococcus aureus ATCC 33591 measured for 13 passages; type: functional, organism-based
Outline: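 Serial-passage resistance test. A first MIC was run by TSB broth microdilution. Bacteria from the well after the last clear well were resuspended to about 10^6 CFU/mL for the next MIC. This was repeated for 13 passages.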

Escherichia coli [2] = assay: Antibacterial activity against Escherichia coli ATCC 25922 in presence of divalent Ca2+; type: functional
Outline: (§1)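 MIC by the standard TSB broth dilution method, in TSB made with DI water and supplemented with CaCl2 to 2 mM. Inoculum of log-phase bacteria at 10^6 CFU/mL. MIC = lowest concentration completely inhibiting growth.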

Staphylococcus aureus [3] = assay: Antibacterial activity against methicillin-resistant Staphylococcus aureus ATCC 33591; type: functional
Outline: (§2)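 Broth microdilution in TSB. Strains were grown 16 h, subcultured 6 h to log phase, then diluted to 10^6 CFU/mL by OD600. Compound came from a 5 mg/mL DMSO stock diluted in TSB and serially diluted, top final concentration 25 μg/mL. MIC was the lowest concentration giving complete growth inhibition. Done ≥3 times in duplicate.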

[4] = system: Staphylococcus epidermidis; assay: Antibacterial activity against methicillin-resistant Staphylococcus epidermidis RP62A in presence of monovalent Na+ and K+; type: functional
Outline: (§3)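 MIC set up as in the standard broth microdilution (log-phase inoculum at 10^6 CFU/mL, complete growth inhibition end point). The medium was TSB dissolved in 1× PBS (7.5 g per 250 mL) and autoclaved, supplying Na+ and K+.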

[5] = system: Staphylococcus epidermidis; assay: Antibacterial activity against methicillin-resistant Staphylococcus epidermidis RP62A in presence of divalent Ca2+; type: functional
Outline: (§4)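 MIC set up as in the standard TSB broth microdilution (log-phase inoculum at 10^6 CFU/mL, complete growth inhibition end point). The medium was TSB prepared in DI water with CaCl2 added to 2 mM.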

Cell membrane [6] = assay: Induction of inner membrane permeabilization in methicillin-resistant Staphylococcus aureus ATCC 33591 at 2 times MIC measured for 12 mins by propidium iodide staining based fluorescence microscopic analysis; type: functional, subcellular
Outline: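 Mid-log cells were washed in 5 mM HEPES/5 mM glucose and set at 10^6 CFU/mL, then mixed with PI (10 μM stock). Baseline fluorescence (ex 535/em 617 nm) was read about 8 min at 2-min intervals. Compound was then added and reading continued for 12 min. Water-only negative control; three repeats.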

Escherichia coli [7] = assay: Antibacterial activity against Escherichia coli ATCC 25922 in presence of monovalent Na+ and K+; type: functional
Outline: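 MIC by the standard broth dilution method, in medium made by dissolving TSB powder in 1× PBS (7.5 g per 250 mL), autoclaved, to supply Na+ and K+. Inoculum of log-phase bacteria at 10^6 CFU/mL. MIC = lowest concentration completely inhibiting growth.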

Staphylococcus aureus [8] = assay: Antibacterial activity against methicillin-resistant Staphylococcus aureus ATCC 33591 in presence of divalent Ca2+; type: functional; outline: as §4
Cell membrane [9] = assay: Induction of cell membrane disruption in Escherichia coli ATCC 25922 assessed as propidium iodide-positive cells at 2 times MIC after 2 hrs by fluorescence microscopic analysis; type: subcellular
Outline: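 Bacteria from a 10^6 CFU/mL suspension diluted 100-fold and treated with compound at 2 × MIC for 2 h. Cells pelleted (4000g, 15 min, 4 °C), washed three times in PBS, and stained 15 min with PI (5 μg/mL) and DAPI (10 μg/mL). Imaged by oil-immersion fluorescence microscopy; untreated controls included. Three repeats in duplicate.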

Cell membrane [10] = assay: Induction of cell membrane disruption in methicillin-resistant Staphylococcus aureus ATCC 33591 at 2 times MIC after 2 hrs by transmission electron microscopic analysis; type: subcellular
Outline: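 Bacteria at 10^6 CFU/mL were treated at 2× MIC for 2 h at 37 °C, pelleted, washed three times in PBS and resuspended in deionized water. Samples were dropped on grids, blotted, dried under vacuum at 50 °C for 30 s, then imaged by TEM. Untreated control.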

Staphylococcus aureus [11] = assay: Antibacterial activity against methicillin-resistant Staphylococcus aureus ATCC 33591 in presence of monovalent Na+ and K+; type: functional; outline: as §3
Cell membrane [12] = assay: Induction of cell membrane disruption in methicillin-resistant Staphylococcus aureus ATCC 33591 assessed as propidium iodide-positive cells at 2 times MIC after 2 hrs by fluorescence microscopic analysis; type: subcellular
Outline: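 A 10^6 CFU/mL suspension was diluted 100-fold and treated at 2× MIC for 2 h. Cells were pelleted (4000g, 15 min, 4 °C), washed three times in PBS, then stained 15 min with PI (5 μg/mL) and DAPI (10 μg/mL). Imaged by oil-immersion fluorescence microscopy alongside an untreated control. Three repeats in duplicate.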

[13] = Selectivity ratio of IC50 for cytotoxicity against human HeLa cells to MIC for methicillin-resistant Staphylococcus aureus; type: toxicity, cell-based
Outline: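 HeLa cells were seeded at 5×10^3/well and allowed to attach for 24 h (37 °C, 5% CO2). They were then exposed 24 h to a range of compound concentrations in growth medium. Viability was read by CCK-8 (1 h, absorbance 490 nm). Triplicate wells, three repeats. IC50 was divided by the MRSA MIC.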

[14] = Selectivity ratio of HC50 for hemolytic activity against mouse RBC to MIC for methicillin-resistant Staphylococcus aureus; type: toxicity; details: mouse red blood cells (erythrocytes)
Outline: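 Mouse RBCs were washed three times in PBS and diluted in 20 volumes of PBS. They were mixed with compound 2-fold serially diluted from 1 mg/mL in PBS, incubated 1 h at 37 °C, then centrifuged; supernatant read at A540. % hemolysis was calculated against PBS (0%) and 2% Triton (100%). Done ≥3 times in duplicate. HC50 was divided by the MRSA MIC.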

[15] = Hemolytic activity against mouse RBC measured after 1 hr by microplate reader analysis; type: ADME, cell-based, Erythrocyte; details: mouse red blood cells (erythrocytes)
Outline: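 Mouse red blood cells collected by centrifugation (500–700g, 10 min), washed three times in PBS, and diluted 20-fold in PBS. Mixed with 2-fold serial dilutions of compound (starting at 1 mg/mL in PBS) and incubated 1 h at 37 °C. After centrifugation, supernatant absorbance read at 540 nm. % hemolysis calculated relative to PBS (0%) and 2% Triton (100%). At least three repeats in duplicate.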

Klebsiella pneumoniae [16] = assay: Antibacterial activity against Klebsiella pneumoniae ATCC 13383 in presence of divalent Ca2+; type: functional; outline: as §1
[17] = system: Staphylococcus epidermidis; assay: Antibacterial activity against methicillin-resistant Staphylococcus epidermidis RP62A; type: functional; outline: as §2
Klebsiella pneumoniae [18] = assay: Antibacterial activity against Klebsiella pneumoniae ATCC 13383; type: functional
Outline: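 Broth microdilution in TSB. Stocks at 5 mg/mL in DMSO diluted with TSB to 100 μg/mL, then serially diluted; highest test concentration 25 μg/mL. Bacteria grown 16 h, subcultured 6 h to log phase, adjusted to 10^6 CFU/mL by OD600. MIC = lowest concentration giving complete growth inhibition. At least three repeats, each in duplicate.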

For `CCCCCCCCCC(=O)N[C@@H](CCCCN)CN1CC(=O)N(c2ccc(N3CN(C[C@H](CCCCN)NC(=O)CCCCCCCCC)CC3=O)cc2)C1`, the Activity (Staphylococcus aureus [1]) was “Active”, the MIC (Escherichia coli [2]) was 7 µg/mL and the MIC (Staphylococcus aureus [3]) was 2 µg/mL (≈ 2.55 µM). For the same compound, the MIC [4] was 7 µg/mL, the MIC [5] was 2 µg/mL and the Activity (Cell membrane [6]) was “Active”. The MIC (Escherichia coli [7]) was 5 µg/mL, the MIC (Staphylococcus aureus [8]) was 2 µg/mL and the Activity (Cell membrane [9]) was “Active”. For the same compound, the Activity (Cell membrane [10]) was “Active”, the MIC (Staphylococcus aureus [11]) was 4 µg/mL and the Activity (Cell membrane [12]) was “Active”. It also gave a selectivity ratio [13] of over 38, a selectivity ratio [14] of over 125 and an HC50 at 1 h [15] of over 250 µg/mL. It also gave an MIC (Klebsiella pneumoniae [16]) of 5 µg/mL, an MIC [17] of 5 µg/mL (≈ 6.38 µM) and an MIC (Klebsiella pneumoniae [18]) of 5 µg/mL (≈ 6.38 µM).
